Our source for the inhibition values is ChEMBL document CHEMBL2321761, “Discovery of novel dual inhibitors of the wild-type and the most prevalent drug-resistant mutant, S31N, of the M2 proton channel from influenza A virus” (J Med Chem, 2013).

The subject of the assay is Influenza A virus. Briefly: Inhibition of Influenza A virus wild type M2 proton channel expressed in Xenopus laevis oocyte at 100 uM after 2 mins by two-electrode […] clamp assay. In outline: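 Full-length AM2 (WT) was expressed in Xenopus oocyte membranes and recorded by two-electrode voltage clamp during low-pH activation. Percent inhibition was read after only 2 min of exposure, before equilibrium was reached. IC50 values from this read-out are apparent kinetic values, not equilibrium dissociation constants.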
In general terms: The patch-clamp technique gives a direct electrical read-out from membranes.
Turning to `c1nc2cc(CNC34CC5CC(CC(C5)C3)C4)ccc2[nH]1`, the inhibition (in general, the share of the control response that was lost under treatment) was found to be 26%.

The compound `Oc1ccccc1CNC12CC3CC(CC(C3)C1)C2` returned an inhibition of 81%.

In turn, `c1ccc(CNC23CC4CC(CC(C4)C2)C3)nc1` yielded an inhibition of 12%.

The compound `C[S+]([O-])c1ccc(CNC23CC4CC(CC(C4)C2)C3)cc1` (stereo unspecified) returned an inhibition of 2%.

In the case of `c1cn(-c2ccc(CNC34CC5CC(CC(C5)C3)C4)cc2)cn1`, the inhibition was 4%.

As to `Oc1ccc(CNC23CC4CC(CC(C4)C2)C3)cc1Cl`, the inhibition amounted to 78%.

In turn, `Fc1ccc(CNC23CC4CC(CC(C4)C2)C3)cc1` yielded an inhibition of 77%.

Turning to `Oc1cccc(CNC23CC4CC(CC(C4)C2)C3)c1`, the inhibition is 88%.

`COc1ccc(CNC23CC4CC(CC(C4)C2)C3)cc1O` yielded an inhibition of 46%.

Turning to `Oc1ccc(CNC23CC4CC(CC(C4)C2)C3)c(O)c1`, the inhibition worked out at 64%.

`COc1cc(CNC23CC4CC(CC(C4)C2)C3)ccc1O` showed an inhibition of 76%.

Compound `CC(=O)c1ccc(CNC23CC4CC(CC(C4)C2)C3)cc1` returned an inhibition of 2%.

For the compound `CS(=O)(=O)c1ccc(CNC23CC4CC(CC(C4)C2)C3)cc1`, the inhibition is 45%.

For `Oc1ccc(CNC23CC4CC(CC(C4)C2)C3)c(Cl)c1`, the inhibition worked out at 78%.

For the compound `OC1CCC(CNC23CC4CC(CC(C4)C2)C3)CC1` (racemic), the inhibition was 16%.

On to `O=[N+]([O-])c1cc(CNC23CC4CC(CC(C4)C2)C3)ccc1O`, for which the inhibition turned out to be 66%.

`NC(=O)c1ccc(CNC23CC4CC(CC(C4)C2)C3)cc1` returned an inhibition of 7%.

In turn, `c1cc(CNC23CC4CC(CC(C4)C2)C3)ccn1` displayed an inhibition of 6%.

In turn, `Oc1ccc(CNC23CC4CC(CC(C4)C2)C3)cc1` had an inhibition of 67%.

The compound `COc1ccc(CN(C)C23CC4CC(CC(C4)C2)C3)cc1` registered an inhibition of 34%.

Consider `O=[N+]([O-])c1ccc(CNC23CC4CC(CC(C4)C2)C3)cc1`, for which the inhibition was determined as 49%.

For the compound `Nc1ccc(CNC23CC4CC(CC(C4)C2)C3)cc1`, the inhibition was determined as 31%.

`COc1ccc(CNC23CC4CC(CC(C4)C2)C3)c(O)c1` gave an inhibition of 56%.

The compound `C[C@@H]1[C@@H](/N=C/c2ccc(O)cc2)C[C@H]2C[C@@H]1C2(C)C` returned an inhibition of 91%.

In turn, `CC(C)(C)OC(=O)Nc1ccc(CNC23CC4CC(CC(C4)C2)C3)cc1` gave an inhibition of 13%.

`CC(=O)Nc1ccc(CNC23CC4CC(CC(C4)C2)C3)cc1` registered an inhibition of 3%.

Turning to `COc1ccc(COC23CC4CC(CC(C4)C2)C3)cc1`, the inhibition came out at 51%.

With `N#Cc1ccc(CNC23CC4CC(CC(C4)C2)C3)cc1`, the inhibition turned out to be 36%.

Compound `COc1cc(O)ccc1CNC12CC3CC(CC(C3)C1)C2` yielded an inhibition of 0%.

`Oc1ccc(CNC23CC4CC(CC(C4)C2)C3)cc1F`: the inhibition worked out at 65%.

Take `Oc1ccc(/C=N/C23CC4CC(CC(C4)C2)C3)cc1`: the inhibition is 81%.

Compound `c1cc2cn[nH]c2cc1CNC12CC3CC(CC(C3)C1)C2` came in with an inhibition of 79%.

`OCc1ccc(CNC23CC4CC(CC(C4)C2)C3)cc1`: the inhibition stood at 26%.

Compound `COc1ccccc1CNC12CC3CC(CC(C3)C1)C2` returned an inhibition of 22%.

In turn, `Oc1cc(F)ccc1CNC12CC3CC(CC(C3)C1)C2` gave an inhibition of 87%.

Take `Oc1ccc(CNC23CC4CC(CC(C4)C2)C3)cc1O`: the inhibition was 44%.

With `c1ccc(CNC23CC4CC(CC(C4)C2)C3)cc1`, the inhibition was 77%.

Turning to `O=[N+]([O-])c1ccccc1CNC12CC3CC(CC(C3)C1)C2`, the inhibition was determined as 48%.

`c1cnn(-c2ccc(CNC34CC5CC(CC(C5)C3)C4)cc2)c1`: the inhibition was found to be 4%.

For the compound `COc1ccc(CNC23CC4CC(CC(C4)C2)C3)cc1`, the inhibition came to 43%.

Turning to `c1cc(CNC23CC4CC(CC(C4)C2)C3)co1`, the inhibition was determined as 73%.

Turning to `COC(=O)[C@H](Cc1cnc[nH]1)NCC12CC3CC(CC(C3)C1)C2`, the inhibition was found to be 27%.

Turning to `NCc1ccc(CNC23CC4CC(CC(C4)C2)C3)cc1`, the inhibition stood at 3%.

`COc1ccc(CNC23CC4CC(CC(C4)C2)C3)c(OC)c1`: the inhibition is 16%.

For the compound `c1cc(-c2nnn[nH]2)ccc1CNC12CC3CC(CC(C3)C1)C2`, the inhibition stood at 6%.

In turn, `c1cc2c(cc1CNC13CC4CC(CC(C4)C1)C3)OCO2` showed an inhibition of 54%.
